Measured values pooled from the literature.
Cell line: HepG2
Effect on: cell growth or viability

SMILES | test | setting | IC50
Oc1c(I)cc(Cl)c2cccnc12 | MTT | 48 h | 58.6 µM
O=C(/C=C/c1ccc(O)c(O)c1)O[C@@H]1C[C@](O)(C(=O)O)C[C@@H](O)[C@H]1O | WST-1 | 48 h | 24.6 µM
COc1cc2ncnc(Nc3ccc(F)c(Cl)c3)c2cc1NC(=O)N/N=C/CN1CCCC1 | MTT | 72 h | 2.48 µM
O=C(NCCc1ccccc1)NNC(=O)c1ccc(Nc2nccc(-c3cccnc3)n2)cc1 | MTT |  | 5.48 µM
O=C(N/N=C/c1cccn1CCN1CCCC1)Nc1cc2c(Nc3ccc(F)c(Cl)c3)ncnc2cc1O[C@H]1CCOC1 | MTT | 72 h | 0.64 µM
CN(C)c1ccc(-c2nc3ccccc3[nH]2)cc1 | MTT | 48 h | 37.5 µM
C[C@H]1O[C@@H](n2cc(F)c(=O)[nH]c2=O)[C@H](O)[C@@H]1O | CCK-8 | 48 h | > 50 µM
Oc1cccc(-c2nc3ccccc3[nH]2)c1 | MTT | 48 h | 83 µM
COC(=O)CN=c1scc(-c2ccccc2)n1-c1ccccc1 | MTT | 72 h | 75.5 µM
COc1ccc(Nc2nc(-n3nc(C)cc3C)nc(-n3nc(C)cc3C)n2)cc1 | MTT | 72 h | 5.42 µM
CC(=O)O[C@@]12CO[C@@H]1C[C@H](O)[C@@]1(C)C(=O)[C@H](O)C3=C(C)[C@@H](OC(=O)[C@H](O)[C@@H](NC(=O)OC(C)(C)C)c4ccccc4)C[C@@](O)([C@@H](OC(=O)c4ccccc4)[C@H]21)C3(C)C | CCK-8 | 72 h | 0.11 µM
COc1cc2ncnc(Nc3ccc(F)c(Cl)c3)c2cc1NC(=O)N/N=C/CN1CCN(C)CC1 | MTT | 72 h | 2.23 µM
COc1ccc(-c2nc3ccc(C)cc3[nH]2)cc1O | MTT | 48 h | 59.8 µM
O=C(N/N=C/c1cccn1CCCN1CCCCC1)Nc1cc2c(Nc3ccc(F)c(Cl)c3)ncnc2cc1O[C@H]1CCOC1 | MTT | 72 h | 0.52 µM
COc1cccc2c1C(=O)c1c(O)c3c(c(O)c1C2=O)C[C@@](O)(C(=O)CO)C[C@@H]3O[C@H]1C[C@H](N)[C@H](O)[C@H](C)O1 | SRB |  | 0.37 µM
Cc1cc(=O)oc2ccc(-c3cc(-c4ccc(Br)cc4)nc(N)n3)c(O)c12 | MTT | 72 h | > 128 µg/mL
Nc1ccc(-c2csc(Nc3ccc4c(O)ncnc4c3)n2)cc1 | MTT |  | 15 µM
COc1cccc(-c2nc3ccccc3n2Cc2ccccc2)c1 | MTT |  | 40.7 µM
c1ccc(-c2ccccn2)nc1 | MTT | 48 h | > 50 µM
COc1cccc2c1C(=O)c1c(O)c3c(c(O)c1C2=O)C[C@@](O)(C(=O)CO)C[C@@H]3O[C@H]1C[C@H](N)[C@H](O)[C@H](C)O1 | neutral red | 48 h | 0.23 µg/mL
CCOc1ccc(-c2nc3ccccc3[nH]2)cc1 | MTT | 48 h | 43.1 µM
COc1cc2ncnc(Nc3ccc(F)c(Cl)c3)c2cc1NC(=O)N/N=C/CN1CCCCC1 | MTT | 72 h | 2.06 µM
CC1=C(O)C(=O)C=C2C1=CC=C1[C@@]2(C)CC[C@@]2(C)[C@@H]3C[C@](C)(C(=O)OCCCBr)CC[C@]3(C)CC[C@]12C | MTT | 48 h | 1.32 µM
Cc1cc(C)cc(NC(=O)NNC(=O)c2ccc(Nc3nccc(-c4ccccn4)n3)cc2)c1 | MTT | 24 h | 20.3 µM
CC1=C(O)C(=O)C=C2C1=CC=C1[C@@]2(C)CC[C@@]2(C)[C@@H]3C[C@](C)(C(=O)OCCCO)CC[C@]3(C)CC[C@]12C | MTT | 48 h | 0.75 µM

SMILES | test | setting | IC50
COc1cc(-c2nc(OCc3cn(CC(=O)Nc4ccc(C)cc4)nn3)c3ccccc3n2)cc(OC)c1OC | MTT | 72 h | 13.6 µM
Cc1ccc2nc(-c3cccc(O)c3)[nH]c2c1 | MTT | 48 h | 95.3 µM
COc1cc2c(Nc3ccc(NC(=O)c4ccccc4)cc3)ncnc2cc1OCCCN1CCOCC1 | MTS | 72 h | 0.6 µM
Oc1ccc(Br)cc1-c1nc2ccccc2[nH]1 | MTT | 48 h | 8.94 µM
CC1(C)CC[C@]2(C)CC[C@]3(C)C(=CC[C@@H]4[C@@]5(C)CC[C@H](O)C(C)(C)[C@@H]5CC[C@]43C)[C@@H]2C1 | WST-1 | 48 h | 82.8 µM
CNC(=O)c1cc(Oc2ccc(NC(=O)Nc3ccc(Cl)c(C(F)(F)F)c3)cc2)ccn1 | MTT | 24 h | 16.9 µM
O=c1c(O)c(-c2ccc(O)cc2)oc2cc(O)cc(O)c12 | WST-1 | 48 h | 34.4 µM
OCc1ccc2c(c1C#Cc1ccc(O)cc1)C(c1ccc(O)cc1)(c1ccc(O)cc1)c1cc(O)ccc1-2 | MTT | 48 h | > 50 µM
Cc1cc(=O)oc2ccc(-c3cc(-c4ccccc4)nc(N)n3)c(O)c12 | MTT | 72 h | > 128 µg/mL
C#Cc1cccc(Nc2ncnc3cc(OCCOC)c(OCCOC)cc23)c1 | MTT |  | 6.83 µM
COc1cc(/C=C/C(=O)c2ccc(NC(=O)c3ccccc3CN3C(=O)c4ccccc4C3=O)cc2)cc(OC)c1OC | MTT | 72 h | 1.62 µM
Oc1ncnc2cc(Nc3nc(-c4ccc(C(F)(F)F)cc4)cs3)ccc12 | MTT |  | 5.91 µM
Cc1ccc2nc(-c3ccc([N+](=O)[O-])cc3)n(Cc3ccccc3)c2c1 | MTT |  | 6.74 µM
CN(C)CCn1cccc1/C=N/NC(=O)Nc1cc2c(Nc3ccc(F)c(Cl)c3)ncnc2cc1O[C@H]1CCOC1 | MTT | 72 h | 0.04 µM
CC1=C(O)C(=O)C=C2C1=CC=C1[C@@]2(C)CC[C@@]2(C)[C@@H]3C[C@](C)(C(=O)OCCCCCCO)CC[C@]3(C)CC[C@]12C | MTT | 48 h | 10.7 µM
COc1cc2ncnc(Nc3ccc(F)c(Cl)c3)c2cc1NC(=O)N/N=C/c1cccn1CCN1CCCCC1 | MTT | 72 h | 0.05 µM
Oc1c(Br)cc(Br)c2cccnc12 | MTT | 48 h | > 100 µM
O=C(N/N=C/c1cccn1CCN1CCOCC1)Nc1cc2c(Nc3ccc(F)c(Cl)c3)ncnc2cc1O[C@H]1CCOC1 | MTT | 72 h | 1.68 µM
CC1=C(O)C(=O)C=C2C1=CC=C1[C@@]2(C)CC[C@@]2(C)[C@@H]3C[C@](C)(C(=O)OCCCCO)CC[C@]3(C)CC[C@]12C | MTT | 48 h | 0.63 µM
Cc1cccc(NC(=O)NNC(=O)c2ccc(Nc3nccc(-c4ccccn4)n3)cc2)c1 | MTT |  | 23.3 µM
CC1(C)CC[C@]2(C(=O)O)CC[C@]3(C)C(=CC[C@@H]4[C@@]5(C)CC[C@H](O)C(C)(C)[C@@H]5CC[C@]43C)[C@@H]2C1 | MTT | 48 h | > 100 µM
O=[N+]([O-])c1ccc(-c2csc(Nc3ccc4c(O)ncnc4c3)n2)cc1 | MTT |  | 6.87 µM
CC1=CC(C)(C)N(Cc2ccccc2)c2ccc(O)cc21 | MTT | 72 h | 20 µM
COC1=C2C[C@@H](C)C[C@H](OC)[C@H](O)[C@@H](C)/C=C(\C)[C@H](OC(N)=O)[C@@H](OC)/C=C\C=C(/C)C(=O)NC(=CC1=O)C2=O | MTT |  | 0.041 µM
